# This is a sample that favours compounds with a hit; in the whole collection about 2.6% have one here.
# SENP1 inh: human SENP1 catalytic domain inhibitors, primary screen, biochemical, FRET, uHTS; Sentrin-specific protease 1 (Homo sapiens), Q9P0U3; recombinant SENP1 catalytic domain, CyPet-SUMO1-YPet FRET cleavage; inhibition, % at 10 µM; 360,000 tested, 0.21% active;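 active = inhibition at least 30% at 10 µM, raw YFP signal under a set limit, fluorescence ratio 0.5 to 1.5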;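 note: 0% = enzyme with DMSO and 100% = no enzyme wells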
# Target sequence (Q9P0U3 419-644 limits assumed): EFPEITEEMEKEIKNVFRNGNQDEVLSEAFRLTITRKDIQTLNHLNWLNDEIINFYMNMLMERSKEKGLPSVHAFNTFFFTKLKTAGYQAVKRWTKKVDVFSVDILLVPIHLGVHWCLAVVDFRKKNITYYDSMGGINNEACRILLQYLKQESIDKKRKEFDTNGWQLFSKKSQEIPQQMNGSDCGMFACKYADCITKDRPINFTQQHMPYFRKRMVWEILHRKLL
#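 Assay system – human recombinant His6-tagged SENP1 catalytic domain enzyme · Input – SENP1 enzyme, 20 pM final · Buffer or medium – Tris pH 8 buffer plus EDTA, NaCl, BME, BSA, NP40, catalase · Schedule – 50 min reaction at room temperature · Technique – FRET read of cyan and yellow fluorescence · Control set – no-enzyme wells low, DMSO-plus-enzyme wells high control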
# SENP8 block-1: SENP8 protease inhibitors, primary screen, biochemical, luminescence; purified SENP8, Z-RLRGG-aminoluciferin cleavage; inhibition, % at 10 µM; AID 2540, 2010; 330,000 tested, 1.2% active; in the data active = inhibition above about 50%
# SENP7 inh: SENP7 protease inhibitors, primary screen, biochemical, luminescence, uHTS | Sentrin-specific protease 7 (Homo sapiens), Q9BQF6 | recombinant SENP7, Z-RLRGG-aminoluciferin luminescence, 40 min | AID 434973, 2010 | 330,000 tested, 1.5% active | inhibition, % at 5 µM;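 active = inhibition above about 50% at the single test dose, limit read from the data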;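 note: plate controls were DMSO with enzyme for no effect and no enzyme buffer wells for full effect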
# Target sequence (Q9BQF6 706-1050 limits assumed): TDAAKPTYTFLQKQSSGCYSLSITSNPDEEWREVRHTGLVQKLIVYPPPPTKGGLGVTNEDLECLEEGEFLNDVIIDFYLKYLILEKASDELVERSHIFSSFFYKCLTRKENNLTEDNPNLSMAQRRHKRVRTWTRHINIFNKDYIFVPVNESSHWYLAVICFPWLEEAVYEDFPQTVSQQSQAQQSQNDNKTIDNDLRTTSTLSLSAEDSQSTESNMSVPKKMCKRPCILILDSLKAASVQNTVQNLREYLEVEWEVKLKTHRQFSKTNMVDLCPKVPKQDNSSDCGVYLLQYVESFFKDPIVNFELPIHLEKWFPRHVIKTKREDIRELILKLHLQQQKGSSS
# Platelet DG rel: inhibitors of platelet dense granule secretion, primary screen, cell-based, MLPCN, human platelets; 300,000 tested, 0.22% active; human platelet-rich plasma, SFLLRN dense granule ATP release, luminescence; inhibition, %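 (compounds screened at 7.5 µM in platelet-rich plasma)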; AID 1663, 2009;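 active = mean replicate score, as percent of positive control, at or above 50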
# SENP8 block-2: human SENP8 protease inhibitors, primary screen, biochemical, fluorescence, Nedd8 protein substrate, uHTS; inhibition, % at 20 µM; Sentrin-specific protease 8 (Homo sapiens), Q96LD8; 360,000 tested, 0.64% active; recombinant SENP8; AID 602440, 2012; in the data active = inhibition mostly above about 40%, no sharp cut-off; inactive = mostly below about 27%
# SENP6 inh: SENP6 protease inhibitors, primary screen, biochemical, luminescence, uHTS; Sentrin-specific protease 6 (Homo sapiens), Q9GZR1; inhibition, % at 10 µM; Recombinant SENP6 catalytic domain, aminoluciferin luminescence; 330,000 tested, 1.8% active;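 active = inhibition above about 50% at the single tested dose, limit read from the data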;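 note: plate controls were DMSO wells with enzyme for no effect and DMSO wells lacking enzyme for full effect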
# * = called active by the depositor; / = no result given.
SMILES,SENP1 inh,SENP8 block-1,SENP7 inh,Platelet DG rel,SENP8 block-2,SENP6 inh
Nc1ccc(N2CCCCCC2)cc1,/,23,26,/,/,52*
COC(=O)Nc1nnc(-c2ccccc2OC)s1,-9,33,67*,-8,-168,42
NC(=O)c1ccc(NC(=O)Nc2ccc3c(c2)OCO3)cc1,0,-9,-4,18,0,-2
CCCc1cc(C(=O)Nc2cccc(C(C)=O)c2)no1,1,1,0,2,10,-6
CCCCCCCCN1C(=O)[C@H](CC(=O)NCc2ccc(C)o2)C[C@@]2(C(=O)OC)CCCCC=C12,-4,/,/,/,13,/
Cc1cc(NC(=O)c2cc3cccc([N+](=O)[O-])c3[nH]2)ccc1F,2,61*,77*,4,12,73*
Nc1ccc(N2CCN(c3ccc(Cl)c(Cl)c3)CC2)cc1,4,-9,7,0,41*,4
O=[N+]([O-])c1ccc2c(c1Nc1ccccc1)=NC1(CCCCC1)N=2,4,-4,7,7,45*,12
CCCN(C(=O)c1cn(C)c(=O)c2ccccc12)c1ccccc1C,1,0,-8,7,-2,-4
c1ccc(CN(CCN2CCOCC2)Cc2ccccc2)cc1,1,/,/,/,0,/
Cc1ccccc1C(=O)Nc1nnc(-c2ccco2)s1,1,44,73*,4,-197,54*
CC(C)CN1C(=O)C(=O)N(CC(=O)NC(C)CCc2ccccc2)C1=O (stereo not drawn),0,-3,-1,/,8,-5
Cc1ccc(S(=O)(=O)NC2CCCCC2)c(C)c1NS(C)(=O)=O,2,2,-5,-5,10,-12
COc1cc2c(cc1OC)-c1cc(NC3CCCCCCC3)nc(=O)n1CC2,-16,-8,-6,135*,-268,-43
COc1ccc(-c2cc(C(=O)N3CCCCCC3)no2)cc1OC,2,-15,-5,2,-2,-13
Cc1ccc(S(=O)(=O)/N=C2\C=C(NS(=O)(=O)c3ccccc3)C(=O)c3ccccc32)cc1,5,/,/,/,74*,/
COc1cccc(C(C)(O)c2nc(-c3ccoc3)cs2)c1 (stereo not drawn),-6,/,/,/,-5,/
COc1cccc(S(=O)(=O)N(C)C[C@@H]2OCc3cn(nn3)CCCC(=O)N([C@H](C)CO)C[C@H]2C)c1,1,/,/,/,16,/
CCNC1=C(Cl)C(=O)c2ccccc2C1=O,1,15,30,-12,94*,41
CC(=O)N(C)C1=C(O)c2ccccc2C(=O)C1=O,3,-1,14,4,85*,15
CCCCn1c(NC(=O)c2ccccc2)c(C#N)c2nc3ccccc3nc21,-21,/,/,/,-278,/
CNC(C)C#Cc1ccc2oc3cc(C)c(C)cc3c(=O)c2c1 (stereo not drawn),-31,69*,43,-4,-94,84*
O=C(NCC(=O)N1CCC2(CC1)NCCc1[nH]cnc12)c1ccc2ccccc2c1,1,8,-3,-6,13,9
CN(C)c1ncc(C2=C(Cl)C(=O)C(N3CCCC3)=C(Cl)C2=O)s1,-3,32,19,7,46*,17
Cc1cccc(C(=O)O/N=C2\CCSc3ccc(C)cc32)c1,-3,0,1,1,-37,13
SMILES,SENP1 inh,SENP8 block-1,SENP7 inh,Platelet DG rel,SENP8 block-2,SENP6 inh
c1cnc2nc(-c3ccc4c(c3)OCO4)cn2c1,-2,-27,-7,6,-412,-9
CCCCc1nnc(NC(=O)Cn2cnc3ccccc3c2=O)s1,-1,3,-9,9,14,-6
O=C(N=C1N=C2C=CC(Br)=CN2Cc2ccccc21)c1ccc([N+](=O)[O-])cc1[N+](=O)[O-],-1,56*,67*,26,13,78*
Nc1nc(Cl)nc2c1ncn2[C@@H]1O[C@H](CO)[C@@H](O)[C@H]1O,1,-9,-2,89*,17,13
COc1cc(Cl)c(C)cc1NC(=O)COC(=O)CCc1nc2ccccc2c(=O)[nH]1,-8,-2,-7,-10,14,-16
O=C(N/N=C/c1ccc(O)c(O)c1)N/N=C/c1ccc(O)c(O)c1,1,0,8,7,18,-21
CC1=NN(c2ccccc2)C(=O)/C1=C/C=C/C=C/N(C)C,33*,6,6,24,23,1
COc1ccc(C(=O)NC(C)CCc2ccccc2)cc1[N+](=O)[O-] (stereo not drawn),1,13,-11,2,9,0
CC(=O)Nc1cc(OC(C)=O)c2nonc2c1OC(C)=O,2,70*,92*,/,33,82*
O=C(NCc1ccccc1)C(c1ccc(C(F)(F)F)cc1)N1CCN(CCN2CCOCC2)CC1 (stereo not drawn),4,/,/,/,13,/
Oc1c(C=Nc2cccc3cccnc23)sc2ccccc12,/,87*,74*,23,/,92*
Nc1ccc2oc(C3CCCCC3)nc2c1,3,0,8,11,-87,13
O=C1C(Cl)=C(NCc2ccco2)C(=O)c2ccccc21,2,/,/,/,46*,/
O=C(Nc1ccc(F)c(Cl)c1)c1cccnc1,0,-3,6,-4,6,24
O=C1C=C(O)c2c(O)cc(O)c(O)c2C1=O,-45,5,4,1,47*,4
CC(/C=N/N1CCN(c2ccccn2)CC1)=C\c1ccccc1,3,31,63*,-1,2,59*
CCSc1nnc(NC(=O)c2ccccn2)s1,0,18,60*,1,8,60*
Cc1[nH]c(=O)c(C#N)c(C)c1Cc1ccc(Cl)cc1Cl,-1,7,2,1,-190,10
COc1ccccc1-c1nnc(-c2ccc(N3CCOCC3)cc2)o1,-2,-8,-4,1,-269,-29
CCOC(=O)c1c(C)[nH]c(N=Nc2ccccc2)c1C,1,11,9,-2,44*,14

# Screens from PubChem.
